According to ChEMBL document CHEMBL2176883, “Aminopiperidine sulfonamide Cav2.2 channel inhibitors for the treatment of chronic pain” (J Med Chem, 2012):

Experiments:
[1] = Drug level rat brain at 100 mg/kg, po after 3 hrs; type: ADME, organism-based; design: dose 100 mg/kg, route oral; details: read-out: Drug uptake
In short: (§1)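 Rats were dosed orally at 100 mg/kg, motor coordination was tested on a rota-rod 3 h later, and plasma and brain exposure were then measured.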

[2] = test system: Mus musculus; assay: Antinociceptive activity in Cav2.2 deficient mouse assessed as reversal of complete Freund's adjuvant-induced pain at 30 mg/kg, po after 2 hrs; type: functional
[3] = test system: Mus musculus; assay: Antinociceptive activity in Cav2.2 expressing wild type mouse SNL neuropathic pain model assessed as reversal of mechanical allodynia at 30 mg/kg, po after 2 hrs; type: functional
In short: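 Cav2.2+/+ and Cav2.2−/− mice underwent spinal nerve ligation, then got a single 30 mg/kg oral dose. Mechanical allodynia was scored 2 h postdose.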

[4] = Plasma concentration in vagotomized dog at 1 mg/kg, iv after 30 mins; type: ADME, organism-based, Canis lupus familiaris; design: dose 1 mg/kg, route intravenous
In short: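 Anesthetized, vagotomized dogs; intravenous infusion in sequential rising doses of 1, 3 and 10 mg/kg (cumulative); plasma exposure sampled at indicated time points, n = 3.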

[5] = test system: Brain; assay: Drug metabolism in Sprague-Dawley rat assessed as 3-trifluoromethylbenzenesulfonamide level in brain at 10 mg/kg, po after 8 hrs; type: ADME, organism-based; design: dose 10 mg/kg, route oral; details: in vivo
In short: (§2)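 Male Sprague-Dawley rats were given a 10 mg/kg oral dose. Parent and metabolite concentrations were measured in whole blood and brain over time, including 8 h postdose.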

[6] = test system: Rattus norvegicus; assay: Analgesic activity in rat SNL neuropathic pain model assessed as reversal of mechanical allodynia at 30 mg/kg, po after 1 hr; type: functional
[7] = test system: Blood; assay: Drug metabolism in Sprague-Dawley rat assessed as 3-trifluoromethylbenzenesulfonamide level in blood at 10 mg/kg, po after 8 hrs; type: ADME, organism-based; design: dose 10 mg/kg, route oral; details: in vivo; in short: as §2
[8] = test system: Canis familiaris; assay: Cardiotoxicity in vagotomized dog assessed as heart rate at 1 to 10 mg/kg, iv up to 90 mins; type: toxicity, organism-based, Canis lupus familiaris; design: dose 1-10 mg/kg, route intravenous; details: in vivo, 1.5 h
In short: (§3)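 Anesthetized, vagotomized dogs received an intravenous infusion in sequential rising cumulative doses of 1, 3 and 10 mg/kg. MAP, HR, QRS, PR and QTc were monitored, with plasma exposure sampled at the indicated time points (n = 3).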

[9] = Fraction unbound in human plasma; type: ADME, cell-free
[10] = test system: Rattus norvegicus; assay: Antinociceptive activity in po dosed rat assessed as reversal of complete Freund's adjuvant-induced pain after 3 hrs; type: functional, organism-based
In short: (§4)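 In the rat CFA inflammatory pain model, compound was given orally at 30 mg/kg and allodynia was read at 1 and 3 h postdose. Average % reversal = (postdose − predose)/(preinjury − predose) for each rat, n = 6. Plasma exposure at 3 h was measured in satellite rats (n = 2).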

[11] = target: T1, hERG (Homo sapiens, UniProt Q12809); assay: Displacement of [35S]-MK-0499 from human ERG at 1 uM; details: probe [35S]-MK-0499
T1 sequence (Q12809 whole entry): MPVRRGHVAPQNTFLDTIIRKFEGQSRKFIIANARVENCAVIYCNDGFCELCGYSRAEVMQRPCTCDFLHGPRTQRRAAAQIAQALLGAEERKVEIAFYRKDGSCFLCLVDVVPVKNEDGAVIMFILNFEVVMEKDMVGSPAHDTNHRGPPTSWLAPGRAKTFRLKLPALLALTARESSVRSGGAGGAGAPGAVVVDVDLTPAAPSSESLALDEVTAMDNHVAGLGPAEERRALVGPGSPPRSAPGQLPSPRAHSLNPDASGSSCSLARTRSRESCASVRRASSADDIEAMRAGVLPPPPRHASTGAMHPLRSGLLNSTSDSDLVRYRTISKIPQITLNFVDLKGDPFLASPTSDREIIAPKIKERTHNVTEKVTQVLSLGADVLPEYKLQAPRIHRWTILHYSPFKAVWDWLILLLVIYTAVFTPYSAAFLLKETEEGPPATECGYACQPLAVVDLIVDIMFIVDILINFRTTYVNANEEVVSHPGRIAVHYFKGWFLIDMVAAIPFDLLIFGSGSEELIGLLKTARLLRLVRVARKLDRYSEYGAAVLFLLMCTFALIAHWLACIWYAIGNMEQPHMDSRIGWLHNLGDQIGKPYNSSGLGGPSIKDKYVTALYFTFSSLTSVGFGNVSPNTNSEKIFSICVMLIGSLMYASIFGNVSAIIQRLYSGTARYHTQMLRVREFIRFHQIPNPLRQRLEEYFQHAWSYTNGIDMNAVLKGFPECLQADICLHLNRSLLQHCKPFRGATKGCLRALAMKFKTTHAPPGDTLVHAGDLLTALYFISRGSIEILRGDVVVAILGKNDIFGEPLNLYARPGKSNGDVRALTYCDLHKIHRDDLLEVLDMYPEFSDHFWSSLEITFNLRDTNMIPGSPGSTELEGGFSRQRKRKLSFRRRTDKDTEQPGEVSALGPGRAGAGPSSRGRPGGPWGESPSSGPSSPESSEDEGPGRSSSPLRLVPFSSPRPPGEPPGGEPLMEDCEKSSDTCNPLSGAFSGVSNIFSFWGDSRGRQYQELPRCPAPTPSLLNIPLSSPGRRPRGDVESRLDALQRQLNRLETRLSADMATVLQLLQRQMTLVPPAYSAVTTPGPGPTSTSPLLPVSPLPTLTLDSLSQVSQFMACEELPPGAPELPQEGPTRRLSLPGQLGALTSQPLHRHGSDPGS
In short: (§5)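 hERG binding was measured as displacement of 35S-labeled MK-0499 at single test concentrations.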

[12] = test system: Liver microsomes; assay: Drug metabolism in rat liver microsomes assessed as assessed as 3-trifluoromethylbenzenesulfonamide level level; type: ADME, Microsome
[13] = test system: Canis familiaris; assay: Cardiotoxicity in vagotomized dog assessed as QTc interval at 1 to 10 mg/kg, iv up to 90 mins; type: toxicity, organism-based, Canis lupus familiaris; design: dose 1-10 mg/kg, route intravenous; details: in vivo, 1.5 h; in short: as §3
[14] = test system: Rattus norvegicus; assay: Analgesic activity in rat SNL neuropathic pain model assessed as reversal of mechanical allodynia at 10 mg/kg, po after 1 hr; type: functional
[15] = Oral bioavailability in rat at 3 mg/kg; type: ADME, organism-based; details: in vivo
In short: (§6)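 Rat pharmacokinetics from iv and po arms: 0.6 mg/kg iv with 1.8 mg/kg po, or 1 mg/kg iv with 3 mg/kg po. AUC was normalized to po dose (μM·h·kg/mg). Clearance (mL/min/kg) and half-life come from the iv arm, and F% is oral bioavailability.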

[16] = test system: Rattus norvegicus; assay: Neurotoxicity in rat assessed as motor coordination at 100 mg/kg, po after 3 hrs; type: toxicity, organism-based; design: dose 100 mg/kg, route oral; details: in vivo; in short: as §1
[17] = test system: Rattus norvegicus; assay: Antinociceptive activity in rat assessed as reversal of complete Freund's adjuvant-induced pain at 30 mg/kg, po after 3 hrs; type: functional; in short: as §4
[18] = target: T2, Nuclear receptor subfamily 1 group I member 2 (Homo sapiens, UniProt O75469); assay: Activation of PXR
T2 sequence (O75469 whole entry): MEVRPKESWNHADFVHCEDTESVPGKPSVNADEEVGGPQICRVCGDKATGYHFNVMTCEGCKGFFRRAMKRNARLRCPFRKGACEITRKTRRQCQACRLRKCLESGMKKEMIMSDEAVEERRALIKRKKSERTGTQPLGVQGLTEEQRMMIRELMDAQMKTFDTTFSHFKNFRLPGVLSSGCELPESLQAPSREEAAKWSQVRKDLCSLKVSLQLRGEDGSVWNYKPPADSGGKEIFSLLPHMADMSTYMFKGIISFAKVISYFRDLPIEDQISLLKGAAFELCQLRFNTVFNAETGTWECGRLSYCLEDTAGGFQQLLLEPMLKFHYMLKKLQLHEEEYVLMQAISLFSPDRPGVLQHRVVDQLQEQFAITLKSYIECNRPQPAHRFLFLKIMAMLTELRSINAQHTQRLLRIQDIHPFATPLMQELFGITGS
In short: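 PXR activation read as EC50, with maximal activation given as % at 10 μM.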

[19] = target: T3, Voltage-dependent N-type calcium channel subunit alpha-1B (Homo sapiens, UniProt Q00975); assay: Inhibition of Cav2.2 expressed HEK293 cells assessed as inhibition of calcium flux by FLIPR assay in presence of 30 mM of potassium; type: cell-based
In short: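 Calcium influx was read with a calcium-sensitive dye on FLIPR Tetra in CBK cells expressing α1B-1, α2-δ and β3a with Kir2.3. Cells were preincubated with compound in 30 mM K+, then channels were opened by 1:1 addition of 140 mM K+ solution. Compounds were screened at 1 μM, then titrated over 10 points (0.001–30 μM) in quadruplicate, mean ± SD. Values are averages of n ≥ 3.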
Target sequence in this assay (Q00975 whole entry): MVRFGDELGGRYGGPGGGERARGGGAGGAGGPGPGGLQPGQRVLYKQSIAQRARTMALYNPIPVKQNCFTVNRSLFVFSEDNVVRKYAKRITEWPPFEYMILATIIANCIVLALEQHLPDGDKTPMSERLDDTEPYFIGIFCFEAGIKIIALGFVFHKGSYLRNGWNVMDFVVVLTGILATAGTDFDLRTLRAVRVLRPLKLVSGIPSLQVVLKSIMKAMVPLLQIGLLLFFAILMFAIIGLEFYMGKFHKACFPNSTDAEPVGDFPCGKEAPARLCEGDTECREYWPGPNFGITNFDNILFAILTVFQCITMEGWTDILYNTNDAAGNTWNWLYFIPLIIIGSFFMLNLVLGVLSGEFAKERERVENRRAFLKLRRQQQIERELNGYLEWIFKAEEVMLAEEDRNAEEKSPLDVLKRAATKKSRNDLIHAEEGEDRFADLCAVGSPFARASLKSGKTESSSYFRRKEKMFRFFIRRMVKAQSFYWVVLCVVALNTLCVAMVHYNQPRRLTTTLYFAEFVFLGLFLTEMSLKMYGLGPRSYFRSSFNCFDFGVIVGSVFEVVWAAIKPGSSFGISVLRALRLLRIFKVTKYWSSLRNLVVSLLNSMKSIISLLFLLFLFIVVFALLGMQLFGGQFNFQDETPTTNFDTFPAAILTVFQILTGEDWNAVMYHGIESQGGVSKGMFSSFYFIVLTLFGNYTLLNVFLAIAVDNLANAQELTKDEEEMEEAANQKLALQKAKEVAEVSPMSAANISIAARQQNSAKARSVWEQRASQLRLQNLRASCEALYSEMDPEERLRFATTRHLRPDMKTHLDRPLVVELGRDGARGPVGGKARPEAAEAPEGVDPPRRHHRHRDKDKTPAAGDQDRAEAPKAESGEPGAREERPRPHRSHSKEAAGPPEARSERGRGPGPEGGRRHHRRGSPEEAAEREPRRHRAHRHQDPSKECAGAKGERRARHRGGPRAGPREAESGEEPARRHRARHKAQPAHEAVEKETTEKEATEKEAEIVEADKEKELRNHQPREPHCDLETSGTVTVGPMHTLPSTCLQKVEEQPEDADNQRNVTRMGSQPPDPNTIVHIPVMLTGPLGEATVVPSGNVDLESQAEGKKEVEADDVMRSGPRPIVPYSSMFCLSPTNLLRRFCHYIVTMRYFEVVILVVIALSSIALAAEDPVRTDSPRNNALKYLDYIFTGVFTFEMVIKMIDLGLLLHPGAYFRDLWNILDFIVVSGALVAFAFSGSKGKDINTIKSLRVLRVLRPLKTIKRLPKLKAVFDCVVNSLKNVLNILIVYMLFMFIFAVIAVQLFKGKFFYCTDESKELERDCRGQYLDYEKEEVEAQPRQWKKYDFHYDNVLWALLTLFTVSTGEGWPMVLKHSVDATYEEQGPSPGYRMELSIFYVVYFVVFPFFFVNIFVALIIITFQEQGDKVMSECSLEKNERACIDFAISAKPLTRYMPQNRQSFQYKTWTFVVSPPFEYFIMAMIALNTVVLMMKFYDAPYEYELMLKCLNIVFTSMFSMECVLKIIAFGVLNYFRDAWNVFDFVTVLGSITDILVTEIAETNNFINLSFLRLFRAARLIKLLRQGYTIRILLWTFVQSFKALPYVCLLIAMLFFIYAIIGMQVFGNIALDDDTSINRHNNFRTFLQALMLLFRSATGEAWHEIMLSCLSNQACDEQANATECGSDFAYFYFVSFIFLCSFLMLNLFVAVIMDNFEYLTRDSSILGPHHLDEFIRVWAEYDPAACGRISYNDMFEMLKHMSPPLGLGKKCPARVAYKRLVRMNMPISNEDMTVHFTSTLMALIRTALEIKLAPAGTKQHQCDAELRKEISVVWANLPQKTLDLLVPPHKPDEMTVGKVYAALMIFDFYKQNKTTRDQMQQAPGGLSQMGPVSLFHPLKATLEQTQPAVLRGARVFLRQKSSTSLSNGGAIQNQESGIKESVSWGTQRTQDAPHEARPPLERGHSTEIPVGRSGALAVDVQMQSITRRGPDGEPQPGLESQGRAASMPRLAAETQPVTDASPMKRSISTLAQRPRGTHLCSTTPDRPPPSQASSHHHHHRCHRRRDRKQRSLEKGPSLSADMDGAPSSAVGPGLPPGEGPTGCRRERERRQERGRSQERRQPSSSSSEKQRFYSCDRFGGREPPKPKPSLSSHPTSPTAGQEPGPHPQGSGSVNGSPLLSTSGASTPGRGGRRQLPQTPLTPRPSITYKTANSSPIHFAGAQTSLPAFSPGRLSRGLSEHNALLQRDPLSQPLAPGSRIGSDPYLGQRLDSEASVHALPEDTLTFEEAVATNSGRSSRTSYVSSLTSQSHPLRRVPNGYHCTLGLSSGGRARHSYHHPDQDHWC

[20] = test system: Canis familiaris; assay: Cardiotoxicity in vagotomized dog assessed as PR interval at 1 to 10 mg/kg, iv up to 90 mins; type: toxicity, organism-based, Canis lupus familiaris; design: dose 1-10 mg/kg, route intravenous; details: in vivo, 1.5 h; in short: as §3
[21] = target: T3, Voltage-dependent N-type calcium channel subunit alpha-1B; assay: Inhibition of human Cav2.2 expressed CBK cells assessed as inhibition of channel current at <1 uM at holding membrane potential -40 mV by conventional patch clamp electrophysiology assay
In short: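 Cav2.2 current block was measured at a depolarized (−40 mV) or hyperpolarized (−90 mV) potential. At −40 mV, n = 2, 3, 4 and 1 at 0.3, 1, 3 and 10 μM. At −90 mV, n = 4 and 6 at 3 and 10 μM. Values are mean ± SEM.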
Target sequence in this assay (Q00975 whole entry, looked up): as the sequence (Q00975 whole entry) above

[22] = test system: Canis familiaris; assay: Cardiotoxicity in vagotomized dog assessed as mean arterial pressure at 1 to 10 mg/kg, iv up to 90 mins; type: toxicity, organism-based, Canis lupus familiaris, Artery; design: dose 1-10 mg/kg, route intravenous; details: in vivo, 1.5 h; in short: as §3
[23] = Metabolic stability in rat liver microsomes assessed as compound remaining at 1 uM after 1 hr; type: ADME, Microsome; details: read-out: Stability
In short: (§7)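 Compound at 1 μM was incubated with human or rat liver microsomes (1 mg/mL) for 1 h, and the percentage of parent remaining was determined.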

[24] = Metabolic stability in human liver microsomes assessed as compound remaining at 1 uM after 1 hr; type: ADME, Microsome; details: read-out: Stability; in short: as §7
[25] = target: T1, hERG; assay: Displacement of [35S]-MK-0499 from human ERG at 10 uM; details: probe [35S]-MK-0499; in short: as §5
[26] = Half life in rat at 3 mg/kg, po and 1 mg/kg, iv; type: ADME, organism-based; details: in vivo; in short: as §6

concentration at 3 h [1]: 11.9 µM | concentration at 0.5 h [4]: 1.96 µM | Drug metabolism [5]: Active | Drug metabolism [7]: 6.1 µM | fraction unbound [9]: 0.014 | Drug metabolism [12]: Active | bioavailability [15]: 99% | EC50 [18]: 0.43 µM | IC50 [19]: 0.56 µM | inhibition [21]: > 50% | remaining at 1 h, 1 µM [23]: 40% | remaining at 1 h, 1 µM [24]: 30% | half-life [26]: 1.3 h
SMILES: CS(=O)(=O)c1ccc(F)cc1C(=O)N1CCC(N(C2CC2)S(=O)(=O)c2cccc(C(F)(F)F)c2)CC1
Activity [2]: 4% | Activity [3]: 38% | Activity [6]: 65% | Activity [8]: Non-toxic | Activity [10]: Dose-dependent effect | inhibition at 1 µM [11]: 1.6% | Activity [13]: Non-toxic | Activity [14]: 45% | Activity [16]: Non-toxic | Activity [17]: 57% | Activity [20]: Non-toxic | Activity [22]: Non-toxic | inhibition at 10 µM [25]: 32%
